The IC50 is the concentration that gives 50% inhibition. Lower therefore signals higher potency.

Data on 14 compounds can be found in ChEMBL document CHEMBL1141666, “Synthesis of novel substituted 1,3-diaryl propenone derivatives and their antimalarial activity in vitro” (Eur J Med Chem, 2008).

Values after ≈ are worked out from the molar mass of the structure shown.

For the experiment, the system named is Plasmodium falciparum. The experiment can be described thus: Antimalarial activity against asexual blood stage of Plasmodium falciparum 3D7 after 48 hrs by candle jar method. The experiment is classed as functional, organism-based. Conditions: 3D7, 48 h. Put shortly:
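Asexual blood-stage parasites grown in B+ human erythrocytes, RPMI-1640 with 10% heat-inactivated pooled compatible serum; exposed to graded compound concentrations in triplicate, 48 h, 37 °C. Percent parasitemia inhibition versus controls from Giemsa-stained thin smears; IC50 from concentration-response curve.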
Turning to `COc1cc(/C=C/C(=O)c2ccc(N3CCOCC3)cc2)cc(OC)c1OC`, the IC50 was 4.6 µg/mL (≈ 12 µM).
In turn, `O=C(/C=C/c1ccc(Cl)cc1)c1ccc(-n2cccc2)cc1` had an IC50 of 2.93 µg/mL (≈ 9.52 µM).
For `O=C(/C=C/c1ccc(Cl)cc1)c1ccc(N2CCCCC2)cc1` the value was 5.15 µg/mL (≈ 15.8 µM); for `COc1cc(/C=C/C(=O)c2ccc(-n3cccn3)cc2)cc(OC)c1OC`, 6 µg/mL (≈ 16.5 µM).
In turn, `O=C(/C=C/c1ccc(Cl)cc1)c1ccc(N2CCCC2)cc1` registered an IC50 of 6.01 µg/mL (≈ 19.3 µM).
The figure for `COc1ccc(/C=C/C(=O)c2ccc(-n3nnc4ccccc43)cc2)cc1` is 6.8 µg/mL (≈ 19.1 µM); for `COc1cc(/C=C/C(=O)c2ccc(-n3cncn3)cc2)cc(OC)c1OC` it is 8.03 µg/mL (≈ 22 µM).
For the compound `O=C(/C=C/c1ccc(Cl)cc1)c1ccc(-n2nnc3ccccc32)cc1`, the IC50 was 2.5 µg/mL (≈ 6.95 µM).
`O=C(/C=C/c1ccc(Cl)cc1)c1ccc(-n2cccn2)cc1` returned an IC50 of 7.76 µg/mL (≈ 25.1 µM).
The figure for `O=C(/C=C/c1ccc(Cl)cc1)c1ccc(-n2cncn2)cc1` is 1.52 µg/mL (≈ 4.91 µM); for `COc1cc(/C=C/C(=O)c2ccc(N3CCCCC3)cc2)cc(OC)c1OC` it is 7.16 µg/mL (≈ 18.8 µM); for `O=C(/C=C/c1ccc(Cl)cc1)c1ccc(-n2ccnc2)cc1` it is 8.26 µg/mL (≈ 26.8 µM).
For `O=C(/C=C/c1ccc(Cl)cc1)c1ccc(N2CCOCC2)cc1` the value was 9.1 µg/mL (≈ 27.8 µM).
The figure for `COc1ccc(/C=C/C(=O)c2ccc(-n3cccn3)cc2)cc1` is 12.3 µg/mL (≈ 40.5 µM).
